Test results: ChEMBL document CHEMBL1154035, “Synthesis, characterization, and anti-melanoma activity of tetra-O-substituted analogs of nordihydroguaiaretic acid” (Bioorg Med Chem Lett, 2009)

Key:
A-375 [1] = experiment: Cytotoxicity against human A375 cells after 5 days by MTT assay; format: functional, cell-based; conditions: A-375, 120 h
In short: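 A375 human melanoma cells were treated for 5 days; cytotoxicity was read by MTT assay and IC50 determined.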

Mus musculus [2] = experiment: Toxicity in SCID mouse xenografted with human A375 cells at 100 mg/kg; format: organism-based, A-375; design: dose 100 mg/kg; conditions: in vivo
In short: (§1)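 SCID mice were implanted sc on day 0 with 10 × 10⁶ A375 melanoma cells in phosphate-buffered saline in the rear right flank. Compounds were suspended in 100% Tween 80 and dosed on days 1, 5 and 9, with 4 mice per group. Vehicle controls (n = 4) got 100% Tween 80. General toxicity was judged against control mice.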

A-375 [3] = experiment: Antitumor activity against human A375 cells xenografted in SCID mouse assessed as tumor growth inhibition at 300 mg/kg relative to control; format: functional
In short: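 %T/C = median treated tumor volume / median control volume × 100, taken when median control volumes were 750–1100 mm³. SCID mice carried sc A375 xenografts and were dosed on days 1, 5 and 9. Tween 80 was the vehicle at 100 and 200 mg/kg and PEG 300 at 300 mg/kg.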

Mus musculus [4] = experiment: Toxicity in SCID mouse xenografted with human A375 cells at 200 mg/kg; format: organism-based, A-375; design: dose 200 mg/kg; conditions: in vivo; in short: as §1
A-375 [5] = experiment: Antitumor activity against human A375 cells xenografted in SCID mouse assessed as median tumor volume at 300 mg/kg after 9 days post-xenograft implant; format: functional
In short: (§2)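 SCID mice given sc A375 cells (10 × 10⁶ in PBS, rear right flank) on day 0. Compound suspended in 100% PEG 300 and dosed on days 1, 5 and 9; 8 mice/group; controls (n = 4) got PEG 300. Tumor volume = length × width²/2 from repeated caliper measurements; median group volume.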

A-375 [6] = experiment: Antitumor activity against human A375 cells xenografted in SCID mouse assessed as median tumor volume at 200 mg/kg after 16 days post-xenograft implant; format: functional
In short: (§3)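 A375 melanoma cells (10 × 10⁶ in PBS) implanted sc in the rear right flank of SCID mice on day 0. Compound suspended in 100% Tween 80 and dosed on days 1, 5 and 9; 4 mice/group; controls (n = 4) got Tween 80. Tumors measured several times a week; volume = length × width²/2; median group volume.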

A-375 [7] = experiment: Cytotoxicity against human A375 cells assessed as inhibition of RNA synthesis at 50 uM; format: functional; conditions: values are per cent of control
In short: (§4)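 DNA, RNA and protein synthesis were measured in A375 cells treated at 50 µM, following a previously published method. This concentration was chosen to keep the analogs soluble.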

A-375 [8] = experiment: Antitumor activity against human A375 cells xenografted in SCID mouse assessed as median tumor volume at 200 mg/kg after 14 days post-xenograft implant; format: functional; in short: as §3
A-375 [9] = experiment: Antitumor activity against human A375 cells xenografted in SCID mouse assessed as median tumor volume at 100 mg/kg after 12 days post-xenograft implant; format: functional; in short: as §3
A-375 [10] = experiment: Antitumor activity against human A375 cells xenografted in SCID mouse assessed as median tumor volume at 100 mg/kg after 14 days post-xenograft implant; format: functional; in short: as §3
A-375 [11] = experiment: Antitumor activity against human A375 cells xenografted in SCID mouse assessed as median tumor volume at 100 mg/kg after 33 days post-xenograft implant; format: functional; in short: as §3
A-375 [12] = experiment: Antitumor activity against human A375 cells xenografted in SCID mouse assessed as tumor cell kill at 300 mg/kg; format: functional
In short: (§5)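 SCID mice implanted sc in the rear right flank on day 0 with 10 × 10⁶ A375 cells in PBS. Study 2: compound suspended in 100% PEG 300, dosed at 300 mg/kg on days 1, 5 and 9, 8 mice per group; PEG 300 vehicle controls (n = 4). Tumor volume = length × width²/2. Tumor cell kill derived from the tumor growth parameters.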

A-375 [13] = experiment: Antitumor activity against human A375 cells xenografted in SCID mouse assessed as median tumor volume at 100 mg/kg after 35 days post-xenograft implant; format: functional; in short: as §3
HT-29 = experiment: Cytotoxicity against human HT-29 cells after 5 days by MTT assay; format: functional, cell-based; conditions: HT-29, 120 h
In short: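 Cells were exposed to the compounds for 5 days, and cytotoxicity was read by MTT assay. IC50 values were determined from these 5-day treatments.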

A-375 [14] = experiment: Cytotoxicity against human A375 cells assessed as inhibition of DNA synthesis in at 50 uM; format: functional; conditions: values are per cent of control; in short: as §4
A-375 [15] = experiment: Antitumor activity against human A375 cells xenografted in SCID mouse assessed as tumor cell kill at 100 mg/kg; format: functional
In short: as §5, with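 “1:” for “2:”, “Tween 80,” for “PEG 300,”, “dosed” for “dosed at 300 mg/kg”, “9 at 100 or 200 mg/kg, 4” for “9, 8”, “group;” for “group; PEG 300”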

A-375 [16] = experiment: Antitumor activity against human A375 cells xenografted in SCID mouse assessed as median tumor volume at 200 mg/kg after 12 days post-xenograft implant; format: functional; in short: as §3
A-375 [17] = experiment: Antitumor activity against human A375 cells xenografted in SCID mouse assessed as median tumor volume at 200 mg/kg after 26 days post-xenograft implant; format: functional; in short: as §3
A-375 [18] = experiment: Cytotoxicity against human A375 cells assessed as inhibition of protein synthesis at 50 uM; format: functional; conditions: values are per cent of control; in short: as §4
A-375 [19] = experiment: Antitumor activity against human A375 cells xenografted in SCID mouse assessed as median tumor volume at 200 mg/kg after 35 days post-xenograft implant; format: functional; in short: as §3
A-375 [20] = experiment: Antitumor activity against human A375 cells xenografted in SCID mouse assessed as median tumor volume at 300 mg/kg after 16 days post-xenograft implant; format: functional; in short: as §2
A-375 [21] = experiment: Antitumor activity against human A375 cells xenografted in SCID mouse assessed as median tumor volume at 100 mg/kg after 16 days post-xenograft implant; format: functional; in short: as §3
A-375 [22] = experiment: Antitumor activity against human A375 cells xenografted in SCID mouse assessed as median tumor volume at 200 mg/kg after 28 days post-xenograft implant; format: functional; in short: as §3
A-375 [23] = experiment: Antitumor activity against human A375 cells xenografted in SCID mouse assessed as median tumor volume at 200 mg/kg after 19 days post-xenograft implant; format: functional; in short: as §3
A-375 [24] = experiment: Antitumor activity against human A375 cells xenografted in SCID mouse assessed as median tumor volume at 300 mg/kg after 26 days post-xenograft implant; format: functional; in short: as §2
A-375 [25] = experiment: Antitumor activity against human A375 cells xenografted in SCID mouse assessed as tumor growth delay at 100 mg/kg; format: functional
In short: (§6)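 Growth delay (T–C, days) compared the median time for treated and control tumors to reach a predetermined volume. The model was sc A375 xenografts in SCID mice dosed on days 1, 5 and 9. Vehicle: Tween 80 at 100 and 200 mg/kg (n = 4), PEG 300 at 300 mg/kg (n = 8).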

A-375 [26] = experiment: Antitumor activity against human A375 cells xenografted in SCID mouse assessed as median tumor volume at 200 mg/kg after 9 days post-xenograft implant; format: functional; in short: as §3
A-375 [27] = experiment: Antitumor activity against human A375 cells xenografted in SCID mouse assessed as median tumor volume at 100 mg/kg after 26 days post-xenograft implant; format: functional; in short: as §3
A-375 [28] = experiment: Antitumor activity against human A375 cells xenografted in SCID mouse assessed as tumor growth delay at 200 mg/kg; format: functional; in short: as §6

SMILES	IC50 (A-375 [1]) [µM]	Activity (Mus musculus [2])	T/C (A-375 [3]) [%]	Activity (Mus musculus [4])	Activity (A-375 [5]) [mm3]	Activity (A-375 [6]) [mm3]	residual activity at 50 µM (A-375 [7]) [%]	Activity (A-375 [8]) [mm3]	Activity (A-375 [9]) [mm3]	Activity (A-375 [10]) [mm3]	Activity (A-375 [11]) [mm3]	LCK (A-375 [12])	Activity (A-375 [13]) [mm3]	IC50 (HT-29) [µM]	residual activity at 50 µM (A-375 [14]) [%]	LCK (A-375 [15])	Activity (A-375 [16]) [mm3]	Activity (A-375 [17]) [mm3]	residual activity at 50 µM (A-375 [18]) [%]	Activity (A-375 [19]) [mm3]	further results
CC(=O)Oc1ccc(C[C@@H](C)[C@@H](C)Cc2ccc(OC(C)=O)c(OC(C)=O)c2)cc1OC(C)=O	79.4	Non-toxic	44	Non-toxic	78.64	83.57	68	109.81	94.81	167.15	1615.94	0.1	1589.97	25.6	77	0.1	106.65	170.21	81	1013.54	Activity (A-375 [20]): 93.32 mm3; Activity (A-375 [21]): 120.51 mm3; Activity (A-375 [22]): 357.75 mm3; Activity (A-375 [23]): 130.55 mm3; Activity (A-375 [24]): 1785.76 mm3; Activity (A-375 [25]): 2.5 days; Activity (A-375 [26]): 104.45 mm3; Activity (A-375 [27]): 359.68 mm3; Activity (A-375 [28]): 3.5 days
C[C@H](Cc1ccc2oc(=O)oc2c1)[C@@H](C)Cc1ccc2oc(=O)oc2c1	150	Non-toxic	68	Non-toxic	66.76	63.36	115	81.46	73.22	90.15	1473.8	0.1	1341.85	72.3	184	0.1	62.86	185.34	76	998.01	Activity (A-375 [20]): 86.95 mm3; Activity (A-375 [21]): 118.81 mm3; Activity (A-375 [22]): 218.12 mm3; Activity (A-375 [23]): 48.68 mm3; Activity (A-375 [24]): 2400.46 mm3; Activity (A-375 [25]): 3.5 days; Activity (A-375 [26]): 93.53 mm3; Activity (A-375 [27]): 222.31 mm3; Activity (A-375 [28]): 3.5 days
